These results are taken from ChEMBL document CHEMBL4004869, “3-Phenylalkyl-2H-chromenes and -chromans as novel rhinovirus infection inhibitors” (Bioorg Med Chem, 2017).

A short description of data set [1]: Cytotoxicity against human HeLa cells assessed as reduction in cell viability by XTT assay. Format: cell-based. The method, boiled down:
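HeLa cytotoxicity by XTT colorimetric assay plus microscopy after 3 days at 37 °C. MNCC is the highest concentration leaving morphology and viability of all cells unaffected. Two independent assays in triplicate.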
(In general: Tetrazolium dyes change colour on reduction, which living cells bring about.)

Data set [2] in a line: Selectivity index, ratio of CC50 for human HeLa cells to IC50 for HRV 14 infected in human HeLa cells. An outline of the steps: (§1)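 Selectivity index is CC50 (XTT, HeLa) divided by IC50 from HeLa plaque reduction against the stated serotype.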
A short description of data set [3]: Selectivity index, ratio of CC50 for human HeLa cells to IC50 for HRV 1B infected in human HeLa cells. The method, boiled down:
as §1

The subject of another data set is rhinovirus A1B. The experiment in a line: Antiviral activity against HRV 1B infected in human HeLa cells after 72 hrs by plaque reduction assay. Format: functional, cell-based. The method, boiled down: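 Plaque reduction in HeLa monolayers infected with virus giving about 100 plaques per well. Compound tested dose-dependently starting from the maximum non-cytotoxic concentration, with ethanol stocks diluted in medium just before use. Where 50% is not reached, percent inhibition at MNCC is given. Two independent assays in triplicate, mean ± SD.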
(Plaque reduction counts the foci of infection that form in a cell layer.)

Data set [4] has as its system rhinovirus B14. The experiment in a line: Antiviral activity against HRV 14 infected in human HeLa cells after 72 hrs by plaque reduction assay. The data set is classed as functional, cell-based. An outline of the steps:
(§2)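 Plaque reduction in HeLa monolayers infected with virus giving about 100 plaques per well. Compound tested dose-dependently starting from the maximum non-cytotoxic concentration, with ethanol stocks diluted in medium just before use. IC50 is the dose cutting plaque number by 50%, read from log concentration versus percent plaque reduction. Where 50% is not reached, percent inhibition at MNCC is given. Two independent assays in triplicate, mean ± SD.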

Data set [5] is described as follows: Cytotoxicity against human HeLa cells assessed as changes in morphology after 3 days by microscopic method. The data set is classed as cell-based. The settings on record: read-out: MNCC. The method, boiled down: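 HeLa cytotoxicity by XTT colorimetric assay plus microscopy after 3 days at 37 °C. MNCC is the highest concentration leaving morphology and viability of all cells unaffected. CC50 is the dose reducing viability by 50% of untreated controls. Two independent assays in triplicate.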

Data set [6] relates to rhinovirus B14. The data set is described as follows: Antiviral activity against HRV 14 infected in human HeLa cells at MNCC after 72 hrs by plaque reduction assay relative to control. Format: functional. Set-up: scale not given: the % may be the effect or the level left. An outline of the steps: as §2
Where [7] appears, read: Rhinovirus A, HeLa, 72 h, read-out: IC50.
[8] abbreviates: Rhinovirus B, HeLa, 72 h, read-out: IC50.

Consider `C1=C(CCCCc2ccccc2)COc2ccccc21`, for which, in data set [1], the CC50 worked out at 100 µM. In addition, the results for the “Ratio CC50/IC50” value in data set [2] and in data set [3] were 7.87 and 185.18, respectively. The Activity result in the data set with rhinovirus A1B and with rhinovirus B14 [4] was “Dose-dependent effect” throughout. In addition, the figures for the IC50 with rhinovirus A1B (setting [7]) and in the data set on rhinovirus B14 [4] (setting [8]) were 0.54 µM and 12.7 µM, respectively. Further, the MNTC at 72 h in data set [5] turned out to be 50 µM.

Regarding `c1ccc(CCCCC2COc3ccccc3C2)cc1` (configuration not stated), the Activity in the data set on rhinovirus B14 [6] was 25%; with rhinovirus A1B, “Dose-dependent effect”; in the data set with rhinovirus B14 [4], “Dose-dependent effect”. Further, the CC50 in data set [1] worked out at 100 µM. In addition, the “Ratio CC50/IC50” value in data set [3] amounted to 140.84. Also, the IC50 in the data set on rhinovirus A1B (setting [7]) is 0.71 µM; with rhinovirus B14 [4] (setting [8]), more than 50 µM. In addition, the MNTC at 72 h in data set [5] is 50 µM.

As to `c1ccc(CCCCCC2COc3ccccc3C2)cc1` (configuration not stated), the CC50 in data set [1] was 200 µM. In addition, the “Ratio CC50/IC50” value in data set [2] stood at 6.05; in data set [3], 42.19. The Activity result with rhinovirus A1B and in the data set with rhinovirus B14 [4] was “Dose-dependent effect” each time. The IC50 with rhinovirus A1B (setting [7]) amounted to 4.74 µM; in the data set with rhinovirus B14 [4] (setting [8]), 33 µM. Moreover, in data set [5], the MNTC at 72 h was 100 µM.

Consider `Clc1ccc2c(c1)CC(CCCc1ccccc1)CO2` (configuration not stated), for which the CC50 in data set [1] amounted to 200 µM. Further, the “Ratio CC50/IC50” value is 8 in data set [2] and 111.73 in data set [3]. The Activity result in the data set on rhinovirus A1B and with rhinovirus B14 [4] was “Dose-dependent effect” in each case. The IC50 turned out to be 1.79 µM in the data set with rhinovirus A1B (setting [7]) and 25 µM with rhinovirus B14 [4] (setting [8]). Further, the MNTC at 72 h in data set [5] was 100 µM.

As to `O=C(/C=C/C1=Cc2ccccc2OC1)c1ccccc1`, the CC50 in data set [1] is 50 µM. For the same molecule, in the data set on rhinovirus A1B (hela), the IC50 entry is “Not Active”. In addition, the MNTC at 72 h in data set [5] is 25 µM.

In the case of `C1=C(CCCCCc2ccccc2)COc2ccccc21`, the Activity in the data set with rhinovirus B14 [6] was 37%; in the data set on rhinovirus A1B it was “Dose-dependent effect”; in the data set with rhinovirus B14 [4], “Dose-dependent effect”. Besides, the CC50 in data set [1] was found to be 100 µM. Further, the “Ratio CC50/IC50” value in data set [3] came out at 178.57. Also, the IC50 is 0.56 µM in the data set with rhinovirus A1B (setting [7]) and more than 50 µM in the data set on rhinovirus B14 [4] (setting [8]). Moreover, in data set [5], the MNTC at 72 h was 50 µM.

`c1ccc(CCCC2COc3ccccc3C2)cc1` (configuration not stated): the Activity with rhinovirus B14 [6] is 37%; with rhinovirus A1B it was “Dose-dependent effect”; in the data set on rhinovirus B14 [4], “Dose-dependent effect”. Further, in data set [1], the CC50 came out at 200 µM. Besides, the “Ratio CC50/IC50” value in data set [3] is reported as 20.85. Moreover, the IC50 in the data set on rhinovirus A1B (setting [7]) is 9.59 µM; in the data set with rhinovirus B14 [4] (setting [8]), more than 100 µM. Moreover, the MNTC at 72 h in data set [5] came out at 100 µM.

For the molecule `c1ccc(CCC2COc3ccccc3C2)cc1` (configuration not stated), the Activity in the data set with rhinovirus B14 [6] was 16%; in the data set with rhinovirus A1B, “Dose-dependent effect”; in the data set on rhinovirus B14 [4] it was “Dose-dependent effect”. Further, the CC50 in data set [1] is 6.25 µM. Further, in data set [3], the “Ratio CC50/IC50” value is 12.75. The figures for the IC50 in the data set on rhinovirus A1B (setting [7]) and in the data set with rhinovirus B14 [4] (setting [8]) were 0.49 µM and more than 3.12 µM, respectively. In addition, in data set [5], the MNTC at 72 h worked out at 3.12 µM.

For the molecule `C/C(=C\c1ccccc1)C1=Cc2ccccc2OC1`, the CC50 in data set [1] was 25 µM. Moreover, the IC50 entry with rhinovirus A1B (hela) and in the data set with rhinovirus B14 [4] (hela) was “Not Active” throughout. The MNTC at 72 h in data set [5] worked out at 12.5 µM.

Regarding `C1=C(CCCc2ccccc2)COc2ccccc21`, in data set [1], the CC50 turned out to be 200 µM. In addition, the “Ratio CC50/IC50” value was 4.94 in data set [2] and 84.39 in data set [3]. Besides, the Activity result with rhinovirus A1B and with rhinovirus B14 [4] was “Dose-dependent effect” each time. Moreover, the IC50 worked out at 2.37 µM in the data set on rhinovirus A1B (setting [7]) and 40.5 µM in the data set on rhinovirus B14 [4] (setting [8]). Besides, the MNTC at 72 h in data set [5] was determined as 100 µM.

In the case of `Clc1ccc(CCCC2COc3ccc(Cl)cc3C2)cc1` (configuration not stated), the CC50 in data set [1] was found to be 200 µM. For the same molecule, the “Ratio CC50/IC50” value in data set [2] stood at 6.67; in data set [3] it was 357.14. Moreover, the Activity entry in the data set with rhinovirus A1B and with rhinovirus B14 [4] was “Dose-dependent effect” in each case. In addition, the IC50 in the data set on rhinovirus A1B (setting [7]) was found to be 0.56 µM; in the data set with rhinovirus B14 [4] (setting [8]) it was 30 µM. Moreover, the MNTC at 72 h in data set [5] was 100 µM.

For `C1=C(CCc2ccccc2)COc2ccccc21`, the figures for the Activity in the data set on rhinovirus B14 [6], with rhinovirus A1B and in the data set on rhinovirus B14 [4] were 26%, “Dose-dependent effect” and “Dose-dependent effect”, respectively. Besides, in data set [1], the CC50 amounted to 50 µM. Besides, the “Ratio CC50/IC50” value in data set [3] is 104.17. Besides, the IC50 in the data set on rhinovirus A1B (setting [7]) is 0.48 µM; in the data set on rhinovirus B14 [4] (setting [8]), more than 25 µM. Further, in data set [5], the MNTC at 72 h was found to be 25 µM.

As usually defined, the CC50 is the concentration that lowers cell viability or growth by half. By IC50 is commonly meant the concentration needed to halve the response being measured.
